# From article PMC9371723 (Proceedings of the National Academy of Sciences of the …, 2022)
# What was measured:
# endogenous IAA = details: within 30 min; cited from earlier work
# AtGH3.11/JAR1 = details: cited from earlier work
# TAA1 = details: cited from earlier work
# auxin-conjugating GH3s = details: competitive inhibitor; cited from earlier work
# YUC monooxygenase = YUC monooxygenase inhibitors; cited from earlier work
# [1] = test system: Arabidopsis thaliana seedlings; assay: Primary and lateral root growth of Arabidopsis seedlings; format: in vivo; details: IAA at 0.05 µM
# Procedure, shortened: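 Primary root: seedlings grown vertically 6–8 d at 24 °C, continuous light, on GM plates with test compound (5 µM estradiol added for inducible lines); length recorded from photographs. Lateral root: seedlings grown vertically 6 d, moved to horizontal GM plates (2 g/L gellan gum) with chemicals for 2 d at 24 °C; lateral roots counted and primary root length measured.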
# [2] = test system: DII-VENUS fusion reporter protein; details: IAA application; cited from earlier work
# AtTIR1–IAA7 peptide = AtTIR1–IAA7 peptide (Arabidopsis thaliana, UniProt Q570C0); assay: SPR analysis of auxin-induced TIR1-IAA7 degron peptide interaction; format: binding
# [3] = test system: Arabidopsis mutants tir1-1 afb2-1, axr1-3, sav3-2, yucQ; assay: Lateral root formation in auxin signaling and biosynthesis mutants; format: in vivo, Arabidopsis thaliana
# Procedure, shortened: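 Signalling and biosynthesis mutant seedlings, 4 d old, incubated with test compound for 3 more days. sav3-2 co-treated with 1 µM yucasinDF; yucQ co-treated with 1 µM kynurenine. Read-out was lateral root formation.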
# AtAFB5–IAA7 = AtAFB5–IAA7 (Arabidopsis thaliana, UniProt Q9LTX2); assay: SPR analysis of auxin-induced AFB5-IAA7 degron peptide interaction; format: binding
# Physcomitrium patens = assay: Moss GH3::GUS reporter line phenotype; format: in vivo; details: 10 μM, 15 d
# Procedure, shortened: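 P. patens GH3::GUS reporter colonies cultured 15 d on BCDATG medium (0.8% agar) with or without 10 µM test compound and 10 µM IAA. GUS visualised histochemically with X-Gluc; ectopic leafy-like primordia scored.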
# [4] = test system: AtGH3.3, IAA19, YUC6 expression; assay: qRT-PCR of auxin-related genes in Arabidopsis; format: in vivo; details: after 60 min of treatment
# Procedure, shortened: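 Seedlings from vertical GM plates moved to liquid GM for 24 h, then harvested at intervals (10–60 min) after test compound was added. SYBR qRT-PCR: 95 °C 20 s, then 40 cycles of 95 °C 3 s and 60 °C 30 s. ΔΔCt normalised to UBQ10; n = 4, Tukey HSD vs mock.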
# [5] = test system: Rice (Oryza sativa cv. Nipponbare) seedlings; assay: Rice seedling primary root and mesocotyl assays; format: in vivo
# Procedure, shortened: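 Rice cv. Nipponbare seeds sterilised 20 min in 6% hypochlorite, rinsed, then germinated 2 d in sterile water at 28 °C in the dark. Mesocotyl: seedlings submerged 5 d in water with chemicals. Root: seedlings grown on 0.6% water agar with chemicals (n = 11). Both at 25 °C, 18 h light/6 h dark.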
# AtTIR1–IAA7 peptide, sequence (Q570C0 whole entry, other chains not shown): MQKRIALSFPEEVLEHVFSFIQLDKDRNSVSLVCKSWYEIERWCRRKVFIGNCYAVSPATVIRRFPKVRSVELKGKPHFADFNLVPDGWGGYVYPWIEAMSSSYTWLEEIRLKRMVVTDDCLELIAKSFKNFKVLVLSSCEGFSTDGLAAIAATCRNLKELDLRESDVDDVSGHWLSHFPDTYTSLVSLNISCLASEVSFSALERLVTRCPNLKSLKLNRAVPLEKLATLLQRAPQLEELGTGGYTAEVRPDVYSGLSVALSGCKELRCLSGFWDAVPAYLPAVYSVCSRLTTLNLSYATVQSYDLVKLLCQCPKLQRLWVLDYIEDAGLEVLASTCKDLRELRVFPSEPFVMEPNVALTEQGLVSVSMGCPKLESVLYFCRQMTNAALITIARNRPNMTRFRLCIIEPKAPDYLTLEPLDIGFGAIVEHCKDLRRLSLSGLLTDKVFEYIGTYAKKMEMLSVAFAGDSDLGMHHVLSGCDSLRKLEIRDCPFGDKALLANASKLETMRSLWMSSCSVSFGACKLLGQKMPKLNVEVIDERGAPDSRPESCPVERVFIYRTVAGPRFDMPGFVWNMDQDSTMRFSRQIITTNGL
# AtTIR1–IAA7 peptide, sequence (Q39255 whole entry partner, other chains not shown): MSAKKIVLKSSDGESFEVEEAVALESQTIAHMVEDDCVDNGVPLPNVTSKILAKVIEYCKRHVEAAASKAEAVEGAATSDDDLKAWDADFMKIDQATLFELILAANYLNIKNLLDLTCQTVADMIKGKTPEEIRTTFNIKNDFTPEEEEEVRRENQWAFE
# AtAFB5–IAA7, sequence (Q9LTX2 whole entry, other chains not shown): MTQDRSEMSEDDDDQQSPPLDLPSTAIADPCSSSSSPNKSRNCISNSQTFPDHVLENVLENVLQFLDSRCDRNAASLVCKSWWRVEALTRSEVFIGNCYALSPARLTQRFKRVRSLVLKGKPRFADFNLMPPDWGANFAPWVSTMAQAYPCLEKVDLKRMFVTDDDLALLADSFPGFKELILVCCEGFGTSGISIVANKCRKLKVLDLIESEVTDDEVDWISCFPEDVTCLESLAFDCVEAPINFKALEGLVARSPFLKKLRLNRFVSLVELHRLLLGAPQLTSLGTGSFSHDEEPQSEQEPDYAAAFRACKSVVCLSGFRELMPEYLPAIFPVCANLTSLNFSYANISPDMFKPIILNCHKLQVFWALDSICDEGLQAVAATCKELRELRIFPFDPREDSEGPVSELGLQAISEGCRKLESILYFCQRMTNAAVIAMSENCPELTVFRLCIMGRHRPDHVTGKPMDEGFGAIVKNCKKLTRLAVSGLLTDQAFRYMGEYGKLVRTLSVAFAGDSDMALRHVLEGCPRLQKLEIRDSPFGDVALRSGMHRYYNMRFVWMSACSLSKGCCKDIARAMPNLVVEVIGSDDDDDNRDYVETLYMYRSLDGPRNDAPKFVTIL
# AtAFB5–IAA7, sequence (Q39255 whole entry partner, other chains not shown): as the sequence (Q39255 whole entry partner, other chains not shown) above
structure (smiles),measurement,setting,value
S=c1nc(-c2ccc(Cl)cc2)[nH][nH]1 [yucasin],endogenous IAA level,endogenous IAA,decreased the endogenous IAA to almost basal level
COCCC(=O)N1C[C@@H]2C[C@H](C1)c1ccc(NC(=O)c3ccc(-c4ccccc4)cc3)c(=O)n1C2 [jarin-1],inhibition of AtGH3.11/JAR1,AtGH3.11/JAR1,selectively inhibits
Nc1ccccc1C(=O)C[C@H](N)C(=O)O [L-kynurenine],inhibition of TAA1,TAA1,competitively inhibit
"Nc1ncnc2c1ncn2[C@@H]1O[C@H](COP(=O)(O)OCCc2c[nH]c3ccccc23)[C@@H](O)[C@H]1O [AEIP, Adenosine-5-[2-(1H-indol-3-yl)ethyl]phosphate]",in vitro activity against auxin-conjugating GH3s,auxin-conjugating GH3s,micromolar range
OB(O)c1ccc(Oc2ccccc2)cc1 [PPBo],IAA production,YUC monooxygenase,block IAA production
"O=C(O)Cc1c[nH]c2ccccc12 [IAA, indole-3-acetic acid]",lateral root formation in WT roots,[1],promoted lateral root formation
same,time to decomposition of DII-VENUS after application,[2],≤ 10 min
same,effect on TIR1–IAA7 peptide association and dissociation,AtTIR1–IAA7 peptide,promotes interaction
same,lateral root formation in sav3-2 and yuc Q mutants,[3]; auxin biosynthesis mutants,induced by IAA to a similar extent as WT plants
same,lateral root formation in tir1-1 afb2-1 and axr1-3 mutants,[3]; auxin signaling mutants,showed resistance
same,effect on AFB5–IAA7 peptide association and dissociation,AtAFB5–IAA7,promotes interaction
same,ectopic formation of leafy-like primordia,Physcomitrium patens,has not been induced
same,expression of auxin biosynthesis gene YUC6,[4],down-regulated
same,mesocotyl elongation in rice,[5]; aerial part of rice seedlings,promoted mesocotyl elongation
same,primary root elongation in rice,[5]; rice roots,suppressed primary root elongation
